{
  "source": "paper PMC7540589",
  "about": "(Chemmedchem, 2020)",
  "assay": "Thermal and radiochemical stability during 68Ga-radiolabeling",
  "type": "physicochemical",
  "settings": "elevated temperature of 99 °C",
  "outline": "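Precursor (20 nmol in water) was added to 376.6–461.0 MBq ⁶⁸Ga³⁺ from ⁶⁸Ge/⁶⁸Ga generator fractioned elution with 0.1 M HCl. The mixture was titrated to pH 3.5–4.0 with 1.25 M sodium acetate and heated at 99 °C for 10 min. Reaction mixtures were analysed by analytical radio-HPLC.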",
  "data": [
    {"substance": "Ac[D‐Cys^29,Lys(DOTA)^31,Cys^34]NPY29‐36 [Compound 4]", "values": [
      {"measurement": "thermal stability of precursor", "value": "stable"}
    ]}
  ]
}
